Test results taken from article PMC3447998 (Biochemistry, 2012).
Entries after “also recorded” stand apart in the source; their conditions may differ.

How the values were obtained:
FLAG-tagged NRMT = test: Co-precipitation of endogenous proteins with FLAG-tagged NRMT; format: binding; details: FLAG-tagged NRMT expressed in 293LT cells; Coomassie-stained gel
How it was run: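 NRMT carrying a C-terminal FLAG tag was expressed in 293LT cells. Endogenous partner proteins were co-immunoprecipitated with it. Immunoprecipitates were resolved on a 10% polyacrylamide gel and stained with Coomassie blue.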

[1] = system: endogenous NRMT (293LT cells); test: Co-precipitation of endogenous NRMT with FLAG-tagged substrate proteins; format: binding; details: C-terminally FLAG-tagged protein expressed in 293LT cells
How it was run: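 C-terminally FLAG-tagged RCC1 or VRK2 expressed in 293LT cells, immunoprecipitated with anti-FLAG, and run on 10% polyacrylamide gel with Coomassie staining. On-bead material washed 3× with 100 mM ammonium bicarbonate (pH 8.0), then reduced, carbamidomethylated and digested with endoproteinase Glu-C (enzyme:protein 1:20). Peptides acidified to pH 3.5 and analysed by nano-LC-MS on C18 capillary columns.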

[2] = system: N-terminus of protein expressed in 293LT cells; format: cell-based; details: MS
How it was run: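 FLAG-tagged constructs were transfected into 293LT cells by calcium phosphate and immunoprecipitated on anti-FLAG beads. Bead-bound protein was reduced, carbamidomethylated and Glu-C digested (1:20). Peptides went to nanoflow reverse-phase HPLC-microESI with a high-resolution MS scan, then 5–10 data-dependent CAD/ETD MS2 scans. Spectra were interpreted manually. Each form's summed extracted-ion-chromatogram area over all charge states was divided by the peptide's total area.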

N-terminus of protein = details: yeast and mammals; ref [24],[25]; cited from earlier work
[3] = system: N-terminal methylation in mouse spleen; details: mouse spleen lysate/extract, MS
How it was run: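 Proteins from mouse spleen extract were immunoprecipitated with anti-me3-SPK antibody. On-bead samples were washed in 100 mM ammonium bicarbonate pH 8.0, reduced, carbamidomethylated and digested with Glu-C (1:20). Peptides were analysed by nanoflow reverse-phase HPLC with CAD/ETD tandem MS. N-terminal modifications were assigned by manual interpretation of the spectra.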

| Molecule | capture / co-precipitation of endogenous NRMT (in words) [1] | N-terminal acetylation reported (in words) (N-terminus of protein) | also measured |
| --- | --- | --- | --- |
| Mina53: possesses a potential N-terminal methylation motif, MPKKAKPT (protein) MPKKAKPTGSGKEEGPAPCKQMKLEAAGGPSALNFDSPSSLFESLISPIKTETFFKEFWEQKPLLIQRDDPALATYYGSLFKLTDLKSLCSRGMYYGRDVNVCRCVNGKKKVLNKDGKAHFLQLRKDFDQKRATIQFHQPQRFKDELWRIQEKLECYFGSLVGSNVYITPAGSQGLPPHYDDVEVFILQLEGEKHWRLYHPTVPLAREYSVEAEERIGRPVHEFMLKPGDLLYFPRGTIHQADTPAGLAHSTHVTISTYQNNSWGDFLLDTISGLVFDTAKEDVELRTGIPRQLLLQVESTTVATRRLSGFLRTLADRLEGTKELLSSDMKKDFIMHRLPPYSAGDGAELSTPGGKLPRLDSVVRLQFKDHIVLTVLPDQDQSDEAQEKMVYIYHSLKNSRETHMMGNEEETEFHGLRFPLSHLDALKQIWNSPAISVKDLKLTTDEEKESLVLSLWTECLIQVV | unable to capture endogenous NRMT |  | co-precipitation with FLAG-tagged NRMT (in words) (FLAG-tagged NRMT): co-precipitates; also recorded: co-precipitated with FLAG-tagged NRMT; cleavage of the initial Met residue ([2]; both samples, data not shown): 100% |
| PTPCAAX2: protein tyrosine phosphatase PTPCAAX2 (protein, UniProt Q12974 1-164, looked up) Protein tyrosine phosphatase …: MNRPAPVEISYENMRFLITHNPTNATLNKFTEELKKYGVTTLVRVCDATYDKAPVEKEGIHVLDWPFDDGAPPPNQIVDDWLNLLKTKFREEPGCCVAVHCVAGLGRAPVLVALALIECGMKYEDAVQFIRQKRRGAFNSKQLLYLEKYRPKMRLRFRDTNGHC |  | reported to be N-terminally acetylated |  |
| TSNAX protein: protein with SNK-N-terminus (protein, UniProt Q99598 1-290, looked up) Translin-associated protein X: MSNKEGSGGFRKRKHDNFPHNQRREGKDVNSSSPVMLAFKSFQQELDARHDKYERLVKLSRDITVESKRTIFLLHRITSAPDMEDILTESEIKLDGVRQKIFQVAQELSGEDMHQFHRAITTGLQEYVEAVSFQHFIKTRSLISMDEINKQLIFTTEDNGKENKTPSSDAQDKQFGTWRLRVTPVDYLLGVADLTGELMRMCINSVGNGDIDTPFEVSQFLRQVYDGFSFIGNTGPYEVSKKLYTLKQSLAKVENACYALKVRGSEIPKHMLADVFSVKTEMIDQEEGIS |  | reported to be N-terminally acetylated |  |
| MLC9: Myosin Light Chain isoform (protein, 100% N-terminally acetylated (by MS); left off: FLAG, C-terminal, kept) MSSKRAKAKTTKKRPQRATSNVFAMFDQSQIQEFKEAFNMIDQNRDGFIDKEDLHDMLASLGKNPTDEYLEGMMSEAPGPINFTMFLTMFGEKLNGTDPEDVIRNAFACFDEEASGFIHEDHLRELLTTMGDRFTDEEVDEMYREAPIDKKGNFNYVEFTRILKHGAKDKDD | cannot IP endogenous NRMT |  | N-terminal methylation in vivo (in words) [3]: methylated at the N-terminus in vivo; also recorded: N-terminally methylated; N-terminal modification (in words) ([2]; 293LT cells, immunoprecipitated protein): not N-terminally methylated; N-terminal acetylation ([2]; over-expressed in 293LT cells): 100% |
| RCC1-FLAG: FLAG-tagged RCC1, possesses a S-P-K motif (protein, left off: FLAG, C-terminal, kept) SPKRIAKRRSPPADAIPKSKKVKVSHRSHSTEPGLVLTLGQGDVGQLGLGENVMERKKPALVSIPEDVVQAEAGGMHTVCLSKSGQVYSFGCNDEGALGRDTSVEGSEMVPGKVELQEKVVQVSAGDSHTAALTDDGRVFLWGSFRDNNGVIGLLEPMKKSMVPVQVQLDVPVVKVASGNDHLVMLTADGDLYTLGCGEQGQLGRVPELFANRGGRQGLERLLVPKCVMLKSRGSRGHVRFQDAFCGAYFTFAISHEGHVYGFGLSNYHQLGTPGTESCFIPQNLTSFKNSTKSWVGFSGGQHHTVCMDSEGKAYSLGRAEYGRLGLGEGAEEKSIPTLISRLPAVSSVACGASVGYAVTKDGRVFAWGMGTNYQLGTGQDEDAWSPVEMMGKQLENRVVLSVSSGGQHTVLLVKDKEQS | efficiently captured endogenous NRMT |  | capture / co-precipitation of endogenous NRMT (in words) ([1]; listed as RCC1): NRMT is co-precipitated |
| ENSA protein: protein with SQK-N-terminus (protein, UniProt O43768 2-121, looked up) Alpha-endosulfine: SQKQEEENPAEETGEEKQDTQEKEGILPERAEEAKLKAKYPSLGQKPGGSDFLMKRLQKGQKYFDSGDYNMAKAKMKNKQLPSAGPDKNLVTGDHIPTPQDLPQRKSSLVTSKLAGGQVE |  | reported to be N-terminally acetylated |  |
